# Test results from article PMC11543989 (Communications Biology, 2024).
# Entries after “also recorded” stand apart in the source; their conditions may differ.
# Tests used:
# AMPK, mTOR, Akt [1] = format: cell-based, human
# SARS-CoV-2 [2] = format: cell-based
# SARS-CoV-2 replicon = test: HeLa-integrated SARS-CoV-2 replicon activity, N-HiBiT luminescence; format: cell-based
# In short: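 HeLa Flp-In T-REx replicon cells plated at 10% confluence, then induced 24 h later with 3 µg/mL doxycycline in regular FBS. After 16-24 h, a lytic detergent buffer with LgBiT and furimazine was added at a volume equal to the media to complement HiBiT-tagged nucleoprotein. Plates were shaken 10 min before reading luminescence. Replicon-free parental cells gave background; compound concentrations were compared with DMSO.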
# HCoV-229E [3] = format: cell-based
# AMPK, mTOR, Akt [4] = format: cell-based, human; details: 30 µM, HeLa-replicon cells, doxycycline 24 hours
# HCoV-229E [5] = format: cell-based; remark: listed apart in the source
# proximal lung organoids = test: Organoid viability by LDH release; format: cell-based, human; details: days 3 and 4, cordycepin 30 µM
# In short: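 Human proximal airway organoids derived from embryonic stem cells, expanded in matrigel in AES expansion medium, plated as one matrigel dome (~2000 organoids) per well. Test compounds (10 or 30 µM) or 0.5% DMSO were added on day 0, with three domes per condition. LDH release was read over 4 days; absorbance at 490 nm minus 680 nm background was converted to % cytotoxicity.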
# HCoV-229E [6] = test: microbe, parasite or virus in culture; format: cell-based
# HCoV-229E [7] = details: concentrations higher than 0.1 µM; cited from earlier work
# HCoV-229E [8] = format: cell-based; remark: listed apart in the source
# SARS-CoV-2 [9] = details: cited from earlier work
compound,measurement,setting,value
"Nc1ncnc2c1ncn2[C@@H]1O[C@H](CO)C[C@H]1O [Cordycepin, cordycepin]",phosphorylation level of AMPK,"AMPK, mTOR, Akt [1]",increased
same,protein level of AMPK,"AMPK, mTOR, Akt [1]",remained constant
same,total levels of mTOR and Akt compared to DMSO,"AMPK, mTOR, Akt [1]",large decrease
same,difference in SARS-CoV-2 viral RNA release compared to DMSO,SARS-CoV-2 [2],100 fold
same,inhibition of replicon activity,"SARS-CoV-2 replicon; 3 µg/mL doxycycline, 24 hours",did not show inhibition of replicon activity
same,"229E viral RNA release in media, time of incubation assay",HCoV-229E [3],dramatically reduced viral RNA release in media even up to 72 hpi
same,"229E viral RNA release, pre-treatment assay",HCoV-229E [3],reduced viral RNA release; also recorded: strong inhibition
same,"level of 229E viral RNA released, time of removal assay",HCoV-229E [3],reduced the level of viral RNA released even after being removed
same,"AMPK, mTOR or Akt phosphorylation","AMPK, mTOR, Akt [4]",No significant changes
same,total Akt levels,"AMPK, mTOR, Akt [4]",did decrease
same,total mTOR protein levels,"AMPK, mTOR, Akt [4]",not affected
same,"infectivity by TCID50, fold higher than that observed for BTZ-1 and ADEP-42",HCoV-229E [5],around 5 fold
same,cytotoxicity (LDH assay),proximal lung organoids,below 20%
same,IC50,"HCoV-229E [6]; Human coronavirus 229E, Huh-7, read-out: IC50, 229E viral replication (Fig. 6B)",2100 nM
same,reduction of SARS-CoV-2 RNA release,SARS-CoV-2 SB2 strain,99%
same,SI = CC50/IC50,SARS-CoV-2 SB2 strain; SARS-CoV-2,more than 20
"CN(C)C(=N)N=C(N)N [Metformin, metformin]","229E replication, various concentrations",HCoV-229E [6],inhibited 229E replication in a dose-dependent manner
"CCC(CC)COC(=O)[C@H](C)N[P@](=O)(OC[C@H]1O[C@@](C#N)(c2ccc3c(N)ncnn23)[C@H](O)[C@@H]1O)Oc1ccccc1 [Remdesivir, remdesivir]",IC50,"SARS-CoV-2 replicon; read-out: IC50, inhibition of replicon activity, 3 µg/mL doxycycline, 24 hours",400 nM
same,"229E viral RNA release, pre-treatment assay",HCoV-229E [3],little to no inhibition
same,inhibition of 229E,HCoV-229E [7],~100%
Nc1ncnc2c1ncn2[C@@H]1O[C@H](COP(=O)(O)OP(=O)(O)OP(=O)(O)O)C[C@H]1O [cordycepin-TP],229E S protein expression (IF),HCoV-229E [8],did not impact S protein expression
same,229E viral RNA release,"HCoV-229E [6]; 10 µM, same concentration as cordycepin, […]",only weakly inhibited viral RNA release
COc1ccc2c(c1)[nH]c1c(C)nccc12 [harmine],IC50,SARS-CoV-2 [9],7500 nM
